Experimental data pooled from the literature.
Each line is one published result; the experiments were not run side by side.
Target: Phosphorylase b kinase gamma catalytic chain, skeletal muscle/heart isoform (PHKG1, Homo sapiens, UniProt Q16816)

Oc1cccc(-c2nc(N3CCOCC3)c3oc4ncccc4c3n2)c1 — remaining activity (enzyme activity, inhibitor; 10 µM): 84%
COc1cccc2c(NCc3ccccc3)nc(-n3c(N)nc4ccccc43)nc12 — inhibition (target engagement in cells, inhibitor, chemoproteomics; 20 mM): 6.1%
CNCc1ccccc1-c1csc([C@H](C)Nc2nc(C)nc3cc(OC)c(OC)cc23)c1 — remaining binding (cell-free assay, competition with immobilised ligand; 1 µM): 87%
O=C(Nc1cnn(-c2csc(C(=O)NC3COC3)c2)c1)Nc1ccccc1Cl — remaining activity (enzyme activity, inhibitor; 5 µM): 102%
CC(C)(C)C(=O)c1sc(NC2CCCCC2)nc1N — remaining activity (enzyme activity, inhibitor; 10 µM): 112%
Cc1ccc(C(=O)Nc2ccc(CN3CCN(C)CC3)c(C(F)(F)F)c2)cc1C#Cc1cnc2cccnn12 — remaining activity (enzyme activity, inhibitor; 23.5 nM): 100%
NS(=O)(=O)c1cc(NC(=O)Cc2ccccc2)ccc1Oc1cccc(Cl)c1 — remaining binding (cell-free assay, competition with immobilised ligand; 1 µM): 87%
COc1cc(Cl)c(C(=O)N[C@@H](CN[C@H]2CC[C@@H](N)CC2)Cc2ccc(C#N)cc2)cc1-c1ccc(CN[C@H](C)c2ccc(C)cc2)o1 — remaining activity (enzyme activity, inhibitor; 1 µM): 68%
N#CCCc1ccc2c(c1)-c1[nH]c3ccc([N+](=O)[O-])cc3c1CC(=O)N2 — remaining signal (cell-free assay; 0.5 µM): 7.72%
COc1cc2ncnc(Nc3ccc(Oc4ccccc4)cc3C)c2cc1OC — inhibition (enzyme activity, inhibitor; 1 µM): -1%
CS(=O)(=O)N1CCCC(NC(=O)[C@H](CCC2CCCCC2)NC(=O)c2ccc(CNc3ncnc4c3nnn4-c3ccccc3)cc2)C1 (some centres unmarked) — remaining binding (cell-free assay, competition with immobilised ligand; 0.1 µM): 87%
Cc1sc(C(=O)NC2COC2)cc1-n1cc(NC(=O)Nc2c(F)cccc2Cl)cn1 — remaining activity (enzyme activity, inhibitor; 10 µM): 84%
O=C(Nc1cnc(Oc2ccc(F)cc2)nc1)N1CCc2ncccc2[C@@H]1c1ccc(F)cc1 — remaining binding (cell-free assay, competition with immobilised ligand; 1 µM): 100%
CC(C)(O)[C@H]1CC[C@H](Nc2ccc3ncc(-c4cccc(C(F)(F)F)c4)n3n2)CC1 — remaining activity (enzyme activity, inhibitor; 1 µM): 84.1%
C[C@@H]1CN(c2cc(-c3nn(C)c4ccc(OC5(C)CC5)cc34)ncn2)C[C@H](C)O1 — remaining binding (cell-free assay, competition with immobilised ligand; 1 µM): 90%
Nc1ncnc2occ(-c3ccc(NC(=O)Nc4cc(C(F)(F)F)ccc4F)cc3)c12 — remaining signal (cell-free assay, inhibitor; 20 µM): 92%
FC(F)c1nc2ccccc2n1-c1nc(N2CCOCC2)nc(N2CCOCC2)n1 — remaining activity (enzyme activity, inhibitor; 10 µM): 94%
Cc1c(C(=O)O)cc(-c2ccc(C3CCNCC3)cc2)c2ccc(-c3ccc(C(F)(F)F)cc3)cc12 — remaining binding (cell-free assay, competition with immobilised ligand; 1 µM): 100%
CC(C)(C)c1nc2c(s1)c1nc(N)ncc1c1ccc(NS(=O)(=O)c3c(F)cccc3F)c(F)c12 — remaining activity (enzyme activity, inhibitor, radiometric; 1 µM): 98%
O=C1NC(=O)c2cc(Nc3ccc(F)cc3)c(Nc3ccc(F)cc3)cc21 — remaining signal (cell-free assay; 0.5 µM): 94.8%
